Calls of active or inactive are those of the source.
Columns and labels:
Mu-type opioid receptor = Mu-type opioid receptor (Rattus norvegicus, UniProt P33535); assay: Displacement of [3H]DAMGO from mu opioid receptor in rat cortices by competition binding assay
How it was run: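 Rat cortex membranes were prepared in 50 mM Tris pH 7.4, preincubated at 37 °C for 30 min, and resuspended with 2 mg/mL bovine serum. Assay used 2 nM [3H]DAMGO. Binding was stopped by filtration through BSA-soaked GF/B filters, followed by scintillation counting. IC50 was converted to Ki. Values are mean ± SD of two experiments, each in duplicate.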

[1] = biological target: Kappa-type opioid receptor (Cavia porcellus, UniProt P41144); assay: Displacement of [3H]U69593 from kappa opioid receptor in guinea pig cortices and cerebella by competition binding assay
How it was run: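 Guinea pig cortex and cerebellum membranes were prepared in 50 mM Tris pH 7.4 with 10 mM MgCl2. Assay used 2 nM [3H]U69,593, incubated 2 h at 25 °C. Unlabeled U50,488 defined nonspecific binding. Filtration was through GF/B filters, with scintillation counting. Ki is mean ± SD of two experiments, each in duplicate.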

[2] = biological target: Delta-type opioid receptor (Rattus norvegicus, UniProt P33533); assay: Displacement of [3H]DPDPE from delta opioid receptor in rat cortices by competition binding assay
How it was run: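 Rat cortex membranes were prepared in 50 mM Tris pH 7.4 with 10 mM MgCl2 and 200 μM PMSF. Assay used 2 nM [3H]DPDPE, incubated 2.5 h at 25 °C. Unlabeled DPDPE defined nonspecific binding. Filtration was through BSA-soaked GF/B filters, with scintillation counting. Ki is mean ± SD of two experiments, each in duplicate.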

[3] = biological target: Delta-type opioid receptor (Homo sapiens, UniProt P41143); assay: Agonist activity at delta opioid receptor (unknown origin) expressed in CHO-K1 cells assessed as inhibition of forskolin-induced cAMP accumulation by FRET assay; assay type: functional, cell-based
How it was run: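 CHO cells stably expressing DOR, plated at 20 000 cells/well (figure legend: 100 000). Exposed to test agent with 4 μM forskolin (legend: 1 μM) in 1× PBS with 1 mM […] for 30 min at rt. HTRF cAMP read-out with europium cryptate and d2 in lysis buffer for 1 h. EC50 ± SEM from three experiments, two replicates each.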

Mus musculus [4] = assay: Antinociceptive effect in icv dosed C57BL/6 mouse assessed as tail withdrawal latency measured up to 2 hrs by 55 degC Warm water tail withdrawal assay; assay type: functional
Mus musculus [5] = assay: Antinociceptive effect in ip dosed C57BL/6 mouse assessed as tail withdrawal latency measured up to 2 hrs by 55 degC Warm water tail withdrawal assay; assay type: functional; conditions: C57BL/6, Tail
Mus musculus [6] = assay: Antinociceptive effect in po dosed C57BL/6 mouse assessed as tail withdrawal latency measured up to 2 hrs by 55 degC Warm water tail withdrawal assay; assay type: functional; conditions: C57BL/6, Tail
Mus musculus [7] = assay: Antinociceptive effect in icv treated C57BL/6 mouse assessed as tail withdrawal latency at 30 nM, icv measured up to 2 hrs by 55 degC Warm water tail withdrawal assay; assay type: functional
Mus musculus [8] = assay: Antinociceptive effect in C57BL/6 mouse assessed as tail withdrawal latency at 10 mg/kg, ip measured up to 2 hrs by 55 degC Warm water tail withdrawal assay; assay type: functional
Mus musculus [9] = assay: Antinociceptive effect in C57BL/6 mouse assessed as tail withdrawal latency at 30 mg/kg, po measured up to 2 hrs by 55 degC Warm water tail withdrawal assay; assay type: functional
Mus musculus [10] = assay: Antinociceptive effect in icv dosed C57BL/6 mouse assessed as tail withdrawal latency measured up to 2 hrs by 55 degC Warm water tail withdrawal assay in presence of 0.5 mg/kg, sc naltrindole; assay type: functional, organism-based
Mus musculus [11] = assay: Analgesic activity in ip dosed C57BL/6 mouse assessed as inhibition of acetic acid-induced writhing response measured after 5 mins by acetic acid writhing assay; assay type: functional; conditions: C57BL/6, ip
How it was run: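 Adult male C57BL/6J mice, eight per dose, were given a single graded ip dose in 1:1:8 ethanol/Tween-80/saline vehicle. After 25 min they received 0.9% acetic acid ip. Writhes were counted for 15 min starting 5 min later. % antinociception was taken relative to the ip vehicle group, and ED50 with 95% CI was obtained by regression.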

Mus musculus [12] = assay: Antinociceptive effect in icv dosed MOR knock out C57BL/6 mouse assessed as tail withdrawal latency measured up to 2 hrs by 55 degC Warm water tail withdrawal assay; assay type: functional, organism-based
Mus musculus [13] = assay: Antinociceptive effect in icv dosed KOR knock out C57BL/6 mouse assessed as tail withdrawal latency measured up to 2 hrs by 55 degC Warm water tail withdrawal assay; assay type: functional, organism-based
Mus musculus [14] = assay: Antinociceptive effect in icv dosed C57BL/6 mouse assessed as tail withdrawal latency measured up to 2 hrs by 55 degC Warm water tail withdrawal assay in presence of 4 nmol, icv ICI174864; assay type: functional, organism-based
Mus musculus [15] = assay: Antinociceptive effect in C57BL/6 mouse assessed as tail withdrawal latency measured at 30 nM, icv up to 2 hrs by 55 degC Warm water tail withdrawal assay in presence of 30 nM, icv naloxone methiodide on same side of blood brain barrier impermeable opioid antagonist; assay type: functional, organism-based
How it was run: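 Adult male C57BL/6J mice, 55 °C warm-water tail withdrawal. Naloxone methiodide pretreatment (30 nmol icv or 30 mg/kg sc) 30 min before the test agent (30 nmol icv in 50% DMSO/saline, or 10 mg/kg ip in 1:1:8 ethanol/Tween-80/saline). Read 30 min after the test agent. % antinociception vs baseline latency with 15 s cutoff. n = 8, mean ± SEM, one-way ANOVA/Tukey.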

Mus musculus [16] = assay: Antinociceptive effect in C57BL/6 mouse assessed as tail withdrawal latency measured at 10 mg/kg, ip […] by 55 degC Warm water tail withdrawal assay in presence of 30 mg/kg, sc naloxone methiodide on same side of blood brain barrier impermeable opioid antagonist; assay type: functional, organism-based
Mus musculus [17] = assay: Antinociceptive effect in C57BL/6 mouse assessed as tail withdrawal latency measured at 30 nM, icv […] by 55 degC Warm water tail withdrawal assay in presence of 30 nM, icv naloxone methiodide on other side of blood brain barrier impermeable opioid antagonist; assay type: functional, organism-based
Mus musculus [18] = assay: Antinociceptive effect in C57BL/6 mouse assessed as tail withdrawal latency […] by 55 degC Warm water tail withdrawal assay in presence of 30 mg/kg, sc naloxone methiodide on other side of blood brain barrier impermeable opioid antagonist; assay type: functional, organism-based
Mus musculus [19] = assay: Antinociceptive effect in C57BL/6 mouse assessed as tail withdrawal latency measured up to 2 hrs by 55 degC Warm water tail withdrawal assay in presence of 10 mg/kg, ip morphine; assay type: functional, organism-based
How it was run: (§1)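 Test agent given to male C57BL/6J mice 2 h before agonist challenge: morphine 10 mg/kg ip, U50,488 10 mg/kg ip, or SNC-80 100 nmol icv. 55 °C warm-water tail withdrawal read 30 min after the agonist. % antinociception relative to baseline latency with 15 s cutoff.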

Mus musculus [20] = assay: Antinociceptive effect in C57BL/6 mouse assessed as tail withdrawal latency measured up to 2 hrs by 55 degC Warm water tail withdrawal assay in presence of 100 nM, icv SNC80; assay type: functional, organism-based; how it was run: as §1
Mus musculus [21] = assay: Antinociceptive effect in C57BL/6 mouse assessed as tail withdrawal latency measured up to 2 hrs by 55 degC Warm water tail withdrawal assay in presence of 10 mg/kg, ip U50488; assay type: functional, organism-based; how it was run: as §1
Serum = assay: Drug uptake in C57BL/6 mouse serum at 30 mg/kg, po after 30 mins by LC-MS/MS analysis; assay type: ADME, organism-based; conditions: in vivo, 0.5 h
How it was run: (§2)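 Male C57BL/6J mice dosed orally at 30 mg/kg in 1:1:8 ethanol/Tween-80/saline, killed at 30, 60, or 90 min. Serum deproteinized with 4 volumes of cold MeCN. Perfused brains homogenized. Supernatants dried and reconstituted in 20% MeCN. C18 LC–MS/MS with summed ion-transition peak areas. Two mice per time point, mean peak area ± SEM.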

Brain = assay: Drug uptake in C57BL/6 mouse brain at 30 mg/kg, po after 30 mins by LC-MS/MS analysis; assay type: ADME, organism-based; conditions: in vivo, 0.5 h; how it was run: as §2
Mus musculus [22] = assay: Antinociceptive tolerance in C57BL/6 mouse assessed as tail withdrawal latency measured treated at 5 nmol, icv first dose second dose after 8 hrs by 55 degC Warm water tail withdrawal assay; assay type: functional
How it was run: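 Acute tolerance was tested in C57BL/6J mice, 8 per dose. The first icv dose was given at time 0: 3 nmol morphine or 5 nmol test agent. A second icv dose between 0.3 and 100 nmol followed 8 h later. Tail withdrawal at 55 °C was measured 30 min after the second injection. Tolerance was judged from the shift in ED50 between single and repeated treatment.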

Mus musculus [23] = assay: Toxicity in C57BL/6 mouse assessed as coordinated locomotor activity at 30 nM, icv up to 60 mins; assay type: organism-based; conditions: in vivo, icv_or_intrathecal, 1 h, 0.03 µM
How it was run: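 Rotorod test after seven habituation trials, the last used as baseline. Test agent 30 nmol icv, vehicle 50% DMSO/saline. Accelerating trials (0–20 rpm, 180 s max) from 10 min over 60 min. Latency to fall expressed as % change from baseline. n = 8–16 per group, repeated-measures/two-way ANOVA with Tukey.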

SMILES: CC(C)[C@H]1CN=C2C=C3N(CCc4ccccc4)[C@@H](Cc4ccc(O)cc4)CN3[C@@H](Cc3ccccc3)CN21
- Ki (Mu-type opioid receptor): 1.11 µM
- Ki [1]: 1.9 µM
- Ki [2]: 1.38 µM

SMILES: Oc1ccc(C[C@H]2CN3C(=CC4=NC[C@H](Cc5ccccc5)N4C[C@@H]3Cc3ccccc3)N2CCc2ccccc2)cc1
- Ki (Mu-type opioid receptor): 3.15 µM
- Ki [1]: > 10 µM
- Ki [2]: 1.28 µM

SMILES: Oc1ccc(C[C@H]2CN3C(=CC4=NC[C@H](Cc5ccc(O)cc5)N4C[C@@H]3Cc3ccccc3)N2)cc1
- Ki (Mu-type opioid receptor): 0.605 µM
- Ki [1]: 2.37 µM
- Ki [2]: 0.069 µM

SMILES: CC(C)C[C@H]1CN2C(=CC3=NC[C@H](C(C)C)N3C[C@@H]2Cc2ccccc2)N1
- Ki (Mu-type opioid receptor): > 10 µM
- Ki [1]: 1.08 µM
- Ki [2]: ≥ 10 µM

SMILES: CC(C)[C@H]1CN=C2C=C3N[C@@H](Cc4ccc(O)cc4)CN3[C@@H](Cc3ccccc3)CN21
- Ki (Mu-type opioid receptor): 5.04 µM
- Ki [1]: 1.95 µM
- Ki [2]: ≥ 10 µM

SMILES: CC(C)C[C@H]1CN2C(=CC3=NC[C@H](C(C)C)N3C[C@@H]2Cc2ccc(O)cc2)N1CCc1ccccc1
- Ki [1]: 0.023 µM
- Ki [2]: 0.032 µM
- EC50 [3]: 0.366 µM
- Activity (Mus musculus [4]): Dose-dependent effect
- ED50 (Mus musculus [5]): 5.09 mg/kg
- ED50 (Mus musculus [6]): 23.2 mg/kg
- Time (Mus musculus [7]): 80 min
- Time (Mus musculus [8]): 80 min
- Time (Mus musculus [9]): 110 min
- inhibition (Mus musculus [10]): inactive
- ED50 (Mus musculus [11]): 0.07 mg/kg
- inhibition (Mus musculus [12]): inactive
- inhibition (Mus musculus [13]): inactive
- inhibition (Mus musculus [14]): inactive
- inhibition (Mus musculus [15]): inactive
- inhibition (Mus musculus [16]): inactive
- Activity (Mus musculus [17]): Active
- Activity (Mus musculus [18]): Active
- Activity (Mus musculus [19]): Active
- Activity (Mus musculus [20]): Active
- Activity (Mus musculus [21]): Active
- Drug uptake (Serum): Active
- Drug uptake (Brain): Not Active
- ED50 (Mus musculus [22]): 2.32 nmol
- Activity (Mus musculus [23]): Non-toxic

SMILES: CC(C)C[C@H]1CN2C(=CC3=NC[C@H](Cc4ccccc4)N3C[C@@H]2Cc2ccc(O)cc2)N1CCc1ccccc1
- Ki (Mu-type opioid receptor): 0.949 µM
- Ki [1]: 0.642 µM
- Ki [2]: 0.037 µM
- EC50 [3]: 1.64 µM

SMILES: Oc1ccc(C[C@H]2CN3C(=CC4=NC[C@H](Cc5ccccc5)N4C[C@@H]3Cc3ccc(O)cc3)N2CCc2ccccc2)cc1
- Ki (Mu-type opioid receptor): 0.878 µM
- Ki [1]: 1.31 µM
- Ki [2]: 0.188 µM

SMILES: CC(C)C[C@H]1CN2C(=CC3=NC[C@H](C(C)C)N3C[C@@H]2Cc2ccccc2)N1CCc1ccccc1
- Ki (Mu-type opioid receptor): 2.75 µM
- Ki [1]: 1.4 µM
- Ki [2]: 1.02 µM

— ChEMBL document CHEMBL3588754, “Parallel Synthesis of Hexahydrodiimidazodiazepines Heterocyclic Peptidomimetics and Their in Vitro and in Vivo Activities at μ (MOR), δ (DOR), and κ (KOR) Opioid Receptors” (J Med Chem, 2015)
